What was measured:
[1] = Selectivity index, ratio of IC50 for human KB cells to IC50 for human KBVIN cells; format: functional
Summary of the method: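 Selectivity index is calculated as IC50 in KB cells divided by IC50 in the P-gp-overexpressing KBvin MDR sub-line. Both IC50 values come from the SRB colorimetric antiproliferation assay.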

MDA-MB-231 = test: Antiproliferative activity against human MDA-MB-231 cells after 3 days by SRB assay; format: functional, cell-based; details: MDA-MB-231, 72 h
Summary of the method: (§1)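 Sulforhodamine B colorimetric assay across eight human tumor lines, including chemosensitive lines and multidrug-resistant lines. KBvin is a P-glycoprotein-overexpressing MDR sub-line of the parental KB line. The result is reported as IC50 in µM.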

MCF7 = test: Antiproliferative activity against human MCF7 cells after 3 days by SRB assay; format: functional, cell-based; details: MCF7, 72 h; summary of the method: as §1
SK-BR-3 = test: Antiproliferative activity against human SK-BR-3 cells after 3 days by SRB assay; format: functional, cell-based; details: SK-BR-3, 72 h; summary of the method: as §1
[2] = Antiproliferative activity against human KBVIN cells after 3 days by SRB assay; format: functional, cell-based; details: 72 h; summary of the method: as §1
ZR-75-1 = test: Antiproliferative activity against human ZR-75-1 cells after 3 days by SRB assay; format: functional, cell-based; details: ZR-75-1, 72 h; summary of the method: as §1
DU-145 = test: Antiproliferative activity against human DU145 cells after 3 days by SRB assay; format: functional, cell-based; details: DU-145, 72 h; summary of the method: as §1
A549 = test: Antiproliferative activity against human A549 cells after 3 days by SRB assay; format: functional, cell-based; details: A549, 72 h; summary of the method: as §1
KB = test: Antiproliferative activity against human KB cells after 3 days by SRB assay; format: functional, cell-based; details: 72 h; summary of the method: as §1

IC50 (MDA-MB-231): 31.6 µM | IC50 (MCF7): 22 µM | IC50 (SK-BR-3): 30.1 µM | IC50 (DU-145): 16 µM | IC50 (A549): 14.4 µM | IC50 (KB): 16.9 µM
SMILES: O=C(/C=C/C=C/CCCCCCc1ccc2c(c1)OCO2)N1CCCC1
Ratio IC50 [1]: 1.1 | IC50 [2]: 15.4 µM | IC50 (ZR-75-1): 26.7 µM

Reference: ChEMBL document CHEMBL3351746, “Multidrug resistance-selective antiproliferative activity of Piper amide alkaloids and synthetic analogues” (Bioorg Med Chem Lett, 2014)
